Test results as given in article PMC9295256 (Journal of medicinal chemistry, 2021).
Entries after “also recorded” stand apart in the source; their conditions may differ. Like-named read-outs stand apart in the source and are kept apart here.

How the values were obtained:
[1] = format: in vitro ADME, mouse
recombinant rat Nln = recombinant rat Nln (Rattus norvegicus, UniProt P42676); assay: Nln activation, continuous quenched fluorescence substrate; format: biochemical; conditions: for increase in potency over the least active hit / increase in potency over the most active hit: A50 ratio; for mean Amax of the two enantiomers: mean over L and D enantiomer
Sequence of recombinant rat Nln (P42676 38-704): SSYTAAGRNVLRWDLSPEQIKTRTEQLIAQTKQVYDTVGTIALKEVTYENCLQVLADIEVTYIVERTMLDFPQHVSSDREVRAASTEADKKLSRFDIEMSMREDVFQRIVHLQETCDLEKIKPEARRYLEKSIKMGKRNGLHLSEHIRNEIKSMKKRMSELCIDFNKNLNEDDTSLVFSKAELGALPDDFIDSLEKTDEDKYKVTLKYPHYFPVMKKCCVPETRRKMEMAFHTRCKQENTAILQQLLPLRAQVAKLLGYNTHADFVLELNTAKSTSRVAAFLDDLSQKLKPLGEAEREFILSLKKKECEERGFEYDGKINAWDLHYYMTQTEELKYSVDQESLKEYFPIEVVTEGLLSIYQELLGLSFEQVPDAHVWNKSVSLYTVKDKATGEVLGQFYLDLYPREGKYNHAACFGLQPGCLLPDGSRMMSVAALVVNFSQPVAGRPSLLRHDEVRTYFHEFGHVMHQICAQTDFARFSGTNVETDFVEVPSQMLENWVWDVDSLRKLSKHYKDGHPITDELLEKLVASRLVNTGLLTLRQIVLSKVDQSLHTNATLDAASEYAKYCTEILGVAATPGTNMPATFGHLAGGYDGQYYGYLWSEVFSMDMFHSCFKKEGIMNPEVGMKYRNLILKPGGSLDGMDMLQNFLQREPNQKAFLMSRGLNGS

[2] = Brain protein binding, rapid equilibrium dialysis; format: in vitro ADME; conditions: mouse, mouse brain homogenate (dilution factor D = 5)
Method in brief: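 Mouse brain homogenate spiked to 500 ng/mL final (from a 10 µg/mL aqueous dilution of DMSO solution) was dialysed against DPBS across an 8 kDa cutoff membrane for 4 h at 37 °C with 250 rpm orbital shaking. Both chambers were sampled and quantified by LC–MS/MS. fu,d = receiver/donor, corrected to undiluted fu with D = 5. Done in triplicate.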

[3] = test system: co-culture of primary mouse astrocytes and immortalized mouse endothelial cells (bEnd3); format: in vitro ADME; conditions: ratio of Pe values
human TOP = human TOP (Homo sapiens, UniProt P52888); assay: Peptidase selectivity: thimet oligopeptidase, fluorogenic substrate; format: biochemical; conditions: eight-point concentration–response up to 300 μM; substrate 15 μM
Sequence of human TOP (P52888 whole entry): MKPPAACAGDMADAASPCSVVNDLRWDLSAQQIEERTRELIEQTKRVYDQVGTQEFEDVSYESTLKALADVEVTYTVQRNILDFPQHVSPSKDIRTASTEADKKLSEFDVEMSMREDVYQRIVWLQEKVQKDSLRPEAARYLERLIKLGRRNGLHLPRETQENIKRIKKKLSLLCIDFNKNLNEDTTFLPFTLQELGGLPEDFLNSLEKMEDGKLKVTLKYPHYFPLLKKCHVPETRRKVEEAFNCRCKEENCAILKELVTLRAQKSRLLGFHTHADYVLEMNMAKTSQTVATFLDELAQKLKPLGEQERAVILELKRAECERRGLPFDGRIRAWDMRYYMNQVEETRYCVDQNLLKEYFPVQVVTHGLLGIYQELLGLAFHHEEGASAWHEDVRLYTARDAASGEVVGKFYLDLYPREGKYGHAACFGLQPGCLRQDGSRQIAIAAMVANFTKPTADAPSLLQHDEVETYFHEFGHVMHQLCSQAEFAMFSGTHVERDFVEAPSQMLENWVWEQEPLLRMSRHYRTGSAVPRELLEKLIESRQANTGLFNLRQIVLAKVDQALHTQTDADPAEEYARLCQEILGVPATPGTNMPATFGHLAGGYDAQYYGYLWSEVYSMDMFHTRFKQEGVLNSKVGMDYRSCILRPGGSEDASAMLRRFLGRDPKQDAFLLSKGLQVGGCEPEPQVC

human NEP = human NEP (Homo sapiens, UniProt P08473); assay: Peptidase selectivity: neprilysin, fluorogenic substrate; format: biochemical; conditions: eight-point concentration–response up to 300 μM; substrate 10 μM
Sequence of human NEP (P08473 whole entry): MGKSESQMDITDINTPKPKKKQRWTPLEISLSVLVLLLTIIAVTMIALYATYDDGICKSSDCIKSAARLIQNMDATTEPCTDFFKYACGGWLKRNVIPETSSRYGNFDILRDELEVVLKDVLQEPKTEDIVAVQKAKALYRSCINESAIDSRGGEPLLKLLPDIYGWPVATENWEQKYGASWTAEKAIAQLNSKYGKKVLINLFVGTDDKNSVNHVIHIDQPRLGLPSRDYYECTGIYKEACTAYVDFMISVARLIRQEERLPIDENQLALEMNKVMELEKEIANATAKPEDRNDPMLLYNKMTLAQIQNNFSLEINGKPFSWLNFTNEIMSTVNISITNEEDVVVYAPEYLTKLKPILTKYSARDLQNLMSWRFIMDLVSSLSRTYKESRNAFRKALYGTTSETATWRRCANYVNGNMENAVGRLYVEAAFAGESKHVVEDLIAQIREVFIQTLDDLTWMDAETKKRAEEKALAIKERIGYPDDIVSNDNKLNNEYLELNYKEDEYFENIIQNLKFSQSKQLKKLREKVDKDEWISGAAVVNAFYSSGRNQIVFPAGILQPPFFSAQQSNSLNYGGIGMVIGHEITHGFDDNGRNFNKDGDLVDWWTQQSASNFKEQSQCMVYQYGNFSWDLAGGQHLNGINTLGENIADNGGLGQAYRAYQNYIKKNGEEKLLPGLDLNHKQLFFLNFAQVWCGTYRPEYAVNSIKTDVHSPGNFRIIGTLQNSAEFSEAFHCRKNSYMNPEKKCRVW

human ACE2 = human ACE2 (Homo sapiens, UniProt Q9BYF1); assay: Peptidase selectivity: ACE2, fluorogenic substrate; format: biochemical; conditions: eight-point concentration–response up to 300 μM; substrate 10 μM
Sequence of human ACE2 (Q9BYF1 18-805): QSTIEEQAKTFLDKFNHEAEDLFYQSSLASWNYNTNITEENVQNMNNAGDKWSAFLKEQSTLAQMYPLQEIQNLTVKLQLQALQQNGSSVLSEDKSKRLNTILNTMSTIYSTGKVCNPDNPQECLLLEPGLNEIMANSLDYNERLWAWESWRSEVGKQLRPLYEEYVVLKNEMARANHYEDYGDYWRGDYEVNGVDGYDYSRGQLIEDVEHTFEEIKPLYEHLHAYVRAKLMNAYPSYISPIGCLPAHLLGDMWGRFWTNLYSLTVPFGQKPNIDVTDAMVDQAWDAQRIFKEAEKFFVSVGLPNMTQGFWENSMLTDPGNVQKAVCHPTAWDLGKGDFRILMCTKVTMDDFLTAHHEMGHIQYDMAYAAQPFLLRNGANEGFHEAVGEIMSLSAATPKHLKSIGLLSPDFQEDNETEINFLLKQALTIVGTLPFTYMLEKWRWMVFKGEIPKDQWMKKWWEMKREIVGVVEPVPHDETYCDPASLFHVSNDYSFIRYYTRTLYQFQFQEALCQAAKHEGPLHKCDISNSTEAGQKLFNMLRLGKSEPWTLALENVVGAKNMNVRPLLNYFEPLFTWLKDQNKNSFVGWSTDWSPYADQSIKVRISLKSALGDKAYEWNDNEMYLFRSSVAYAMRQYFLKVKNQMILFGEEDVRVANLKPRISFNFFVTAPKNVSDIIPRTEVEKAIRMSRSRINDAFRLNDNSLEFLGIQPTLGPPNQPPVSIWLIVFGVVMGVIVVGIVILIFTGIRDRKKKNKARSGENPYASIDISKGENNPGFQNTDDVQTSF
Method in brief: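 Recombinant human ACE2 was tested in artificial CSF at 37 °C with a 10 min preincubation of enzyme and test compound (from 30–50 mM DMSO stocks). Mca-Ala-Pro-Lys(Dnp) (10 µM) started the reaction, and fluorescence (320 nm excitation, 405 nm emission) was followed continuously for 20 min; n = 4.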

[4] = target: human angiotensin-converting enzyme (Homo sapiens, UniProt P12821); assay: Peptidase selectivity: ACE, fluorogenic substrate; format: biochemical; conditions: eight-point concentration–response up to 300 μM; substrate 10 μM
Sequence of human angiotensin-converting enzyme (P12821 30-1306): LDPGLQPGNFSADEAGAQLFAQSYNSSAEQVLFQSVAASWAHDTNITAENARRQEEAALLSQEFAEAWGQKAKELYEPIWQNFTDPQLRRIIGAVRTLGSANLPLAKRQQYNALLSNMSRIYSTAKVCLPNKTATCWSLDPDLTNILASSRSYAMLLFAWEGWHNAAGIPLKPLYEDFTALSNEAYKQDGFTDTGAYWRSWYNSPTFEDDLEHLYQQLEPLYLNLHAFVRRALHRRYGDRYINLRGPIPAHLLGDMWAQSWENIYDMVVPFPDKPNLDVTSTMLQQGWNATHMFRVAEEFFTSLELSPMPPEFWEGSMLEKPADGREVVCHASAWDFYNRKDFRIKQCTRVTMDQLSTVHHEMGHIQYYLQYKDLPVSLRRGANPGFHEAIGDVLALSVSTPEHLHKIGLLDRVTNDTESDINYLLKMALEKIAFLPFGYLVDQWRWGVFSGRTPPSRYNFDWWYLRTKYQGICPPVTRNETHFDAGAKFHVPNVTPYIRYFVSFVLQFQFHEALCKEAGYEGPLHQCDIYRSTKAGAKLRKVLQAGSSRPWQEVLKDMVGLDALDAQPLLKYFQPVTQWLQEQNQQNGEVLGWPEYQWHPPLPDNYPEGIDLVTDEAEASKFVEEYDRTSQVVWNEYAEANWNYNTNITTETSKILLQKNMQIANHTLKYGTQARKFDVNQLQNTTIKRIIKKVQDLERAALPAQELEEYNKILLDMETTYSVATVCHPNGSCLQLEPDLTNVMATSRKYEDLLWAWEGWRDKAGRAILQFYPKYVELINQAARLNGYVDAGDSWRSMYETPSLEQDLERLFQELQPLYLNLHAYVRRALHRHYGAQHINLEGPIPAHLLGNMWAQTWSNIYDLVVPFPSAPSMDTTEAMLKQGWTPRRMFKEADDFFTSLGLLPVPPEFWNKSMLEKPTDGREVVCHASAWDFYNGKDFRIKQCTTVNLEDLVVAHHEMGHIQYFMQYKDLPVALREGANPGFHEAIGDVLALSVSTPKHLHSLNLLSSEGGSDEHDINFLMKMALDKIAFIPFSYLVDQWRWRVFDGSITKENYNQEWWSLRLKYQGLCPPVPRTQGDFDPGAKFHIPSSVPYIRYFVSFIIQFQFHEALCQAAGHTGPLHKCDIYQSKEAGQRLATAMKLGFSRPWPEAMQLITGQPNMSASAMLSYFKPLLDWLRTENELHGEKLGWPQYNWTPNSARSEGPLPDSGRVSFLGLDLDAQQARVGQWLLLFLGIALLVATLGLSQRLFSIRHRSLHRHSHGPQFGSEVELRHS
Method in brief: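 Continuous fluorogenic assay with recombinant human ACE in artificial CSF at 37 °C. Test compound (from 30–50 mM DMSO stocks) was preincubated with enzyme for 10 min. The reaction was started with Mca-[…]Dnp)-OH (10 µM), and fluorescence (ex 320/em 405 nm) was read continuously for 20 min; n = 4.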

[5] = target: Rat recombinant neurolysin (Rattus norvegicus, UniProt P42676); assay: Hydrolysis of endogenous substrates BK and NT by Nln, LC-MS/MS; format: biochemical; conditions: compound 10 or 30 μM, Nln 0.5 nM; for hydrolysis of BK by Nln, formation of BK-(1–5): BK 20 μM; for hydrolysis of NT by Nln, formation of NT-(1–10): NT 20 μM
Sequence of Rat recombinant neurolysin (P42676 38-704): as the sequence (P42676 38-704) above
Method in brief: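 In-house recombinant rat Nln (0.5 nM) was preincubated 10 min at 37 °C with test compound (10 or 30 µM), then given bradykinin (20 µM) for a further 10 min at 37 °C. BK-(1–5) was quantified by LC–MS/MS (water/acetonitrile with 0.1% formic acid gradient, column 40 °C) as a peak-area ratio to internal standard; n = 3.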

[6] = 100% = normal enzyme turnover, mean of n = 4, 95% CI in parentheses
[7] = CD-1 (source of the primary astrocytes), mouse

Work on N[C@@H](Cc1c[nH]cn1)C(=O)N[C@@H](Cc1c[nH]c2ccccc12)C(=O)O [Compound 4, His–Trp] yielded a Papp A→B at 120 min, 10 μg/mL ([1]; CD-1, mouse) of 5.33 ×10⁻⁶ cm/s.

For N[C@H](Cc1c[nH]cn1)C(=O)NCc1ccc(OC(F)(F)F)cc1 [Compound 5q, (R)-2-Amino-3-(1H-imidazol-4-yl)-N-(4-(trifluoromethoxy)-benzyl)propanamide], the “Amax, maximum % activation achieved (95% CI)” value (“Amax … (95% CI)” for short) (recombinant rat Nln) was 337.1 (312 to 364.9) %.

For N[C@@H](Cc1c[nH]cn1)C(=O)NCc1ccc(SC(F)(F)F)cc1 [Compound 5r, (S)-2-Amino-3-(1H-imidazol-4-yl)-N-(4-((trifluoromethyl)thio)-benzyl)propanamide], the “Amax … (95% CI)” value (recombinant rat Nln) was 287.5 (277.4 to 298.4) %.

In the case of N[C@H](Cc1c[nH]cn1)C(=O)NCc1ccc(SC(F)(F)F)cc1 [Compound 5s, (R)-2-Amino-3-(1H-imidazol-4-yl)-N-(4-((trifluoromethyl)thio)-benzyl)propanamide], the “Amax … (95% CI)” value (recombinant rat Nln) is reported as 251.5 (233.7 to 271.3) %.

In the case of N[C@@H](Cc1c[nH]cn1)C(=O)Nc1ccccc1 [Compound 6a, (S)-2-Amino-3-(1H-imidazol-4-yl)-N-phenylpropanamide], the “Amax … (95% CI)” value (recombinant rat Nln; [6]) is reported as 466.6 (402.3 to 579.7) %.

For N[C@H](Cc1c[nH]cn1)C(=O)Nc1ccccc1 [Compound 6b, (R)-2-Amino-3-(1H-imidazol-4-yl)-N-phenylpropanamide], the “Amax … (95% CI)” value (recombinant rat Nln; [6]) was 440.3 (414.9 to 470.4) %.

For N[C@@H](Cc1c[nH]cn1)C(=O)NCCCc1ccccc1 [Compound 7a, (S)-2-Amino-3-(1H-imidazol-4-yl)-N-(3-phenylpropyl)-propanamide], the “Amax … (95% CI)” value (recombinant rat Nln; [6]) was 288.1 (273.6 to 303.8) %.

For N[C@H](Cc1c[nH]cn1)C(=O)NCCCc1ccccc1 [Compound 7b, (R)-2-Amino-3-(1H-imidazol-4-yl)-N-(3-phenylpropyl)-propanamide], the “Amax … (95% CI)” value (recombinant rat Nln; [6]) was 281.8 (269.9 to 294.5) %.

For N[C@@H](Cc1c[nH]cn1)C(=O)NCCCCc1ccccc1 [Compound 8a, (S)-2-Amino-3-(1H-imidazol-4-yl)-N-(4-phenylbutyl)-propanamide], the “Amax … (95% CI)” value (recombinant rat Nln; [6]) was 328 (309 to 351) %.

With N[C@H](Cc1c[nH]cn1)C(=O)NCCCCc1ccccc1 [Compound 8b, (R)-2-Amino-3-(1H-imidazol-4-yl)-N-(4-phenylbutyl)-propanamide] the “Amax … (95% CI)” value (recombinant rat Nln; [6]) was 233.8 (215.9 to 254.8) %.

For N[C@@H](Cc1c[nH]cn1)C(=O)NCCc1c[nH]c2ccccc12 [Compound 9d, (S)-N-(2-(1H-Indol-3-yl)ethyl)-2-amino-3-(1H-imidazol-4-yl)-propanamide], the fraction unbound at 4 h, 500 ng/mL [2] was 0.14 ± 0.012, the Papp A→B at 120 min, 10 μg/mL [1, 7] was 17.8 ×10⁻⁶ cm/s and the “increase in BBB permeability / brain penetration over hit compounds 1 and 4” value [3] was 4–5 fold. For the same compound, the “effect on catalytic activity of TOP” value (human TOP) was “only exhibited inhibition at concentrations approaching 300 μM”, the “effect on catalytic activity of NEP” value (human NEP) was “None of the three compounds showed appreciable inhibition” and the “effect on catalytic activity of ACE2” value (human ACE2) was “inhibition of ACE2 at high concentrations”. The “effect on catalytic activity of ACE” value [4] was “inhibition of ACE at high concentration”, the “hydrolysis of BK by Nln, formation of BK-(1–5)” value (from here on “hydrolysis of BK by Nln”) [5] was “enhanced hydrolysis of BK” and the “hydrolysis of NT by Nln, formation of NT-(1–10)” value (from here on “hydrolysis of NT by Nln”) [5] was “hydrolysis of NT by Nln was also enhanced”.

For N[C@H](Cc1c[nH]cn1)C(=O)NCCc1c[nH]c2ccccc12 [Compound 9e, (R)-N-(2-(1H-Indol-3-yl)ethyl)-2-amino-3-(1H-imidazol-4-yl)-propanamide], the “Amax … (95% CI)” value (recombinant rat Nln; [6]) was 132 (122.5 to 143.6) % and the “Amax … (95% CI)” value (recombinant rat Nln; 100% = normal enzyme turnover, mean of n = 4, 95% CI in parentheses, listed as D-9e) was 132%.

With N[C@@H](Cc1c[nH]cn1)C(=O)NCCc1ccc2ccccc2c1 [Compound 9f, (S)-2-Amino-3-(1H-imidazol-4-yl)-N-(2-(naphthalen-2-yl)ethyl)-propanamide] the “Amax … (95% CI)” value (recombinant rat Nln) was 323.7 (310.3 to 337.9) %.

In the case of N[C@H](Cc1c[nH]cn1)C(=O)NCCc1ccc2ccccc2c1 [Compound 9g, (R)-2-Amino-3-(1H-imidazol-4-yl)-N-(2-(naphthalen-2-yl)ethyl)-propanamide], the “Amax … (95% CI)” value (recombinant rat Nln) is reported as 339.8 (325.4 to 355.4) %.

With N[C@@H](Cc1c[nH]cn1)C(=O)NCc1ccc2ccccc2c1 [Compound 10a, (S)-2-Amino-3-(1H-imidazol-4-yl)-N-(naphthalen-2-ylmethyl)-propanamide] the “Amax … (95% CI)” value (recombinant rat Nln; [6]) was 210.9 (191.7 to 231.9) %.

For N[C@H](Cc1c[nH]cn1)C(=O)NCc1ccc2ccccc2c1 [Compound 10b, (R)-2-Amino-3-(1H-imidazol-4-yl)-N-(naphthalen-2-ylmethyl)-propanamide], the “Amax … (95% CI)” value (recombinant rat Nln; [6]) was 197.5 (184.9 to 214.8) %.

With N[C@@H](Cc1c[nH]cn1)C(=O)NCc1cccc2ccccc12 [Compound 10c, (S)-2-Amino-3-(1H-imidazol-4-yl)-N-(naphthalen-1-ylmethyl)-propanamide] the “Amax … (95% CI)” value (recombinant rat Nln; [6]) was 264 (256.3 to 272.6) %, the “increase in potency over the least active hit” value (recombinant rat Nln) was > 30 fold and the “increase in potency over the most active hit” value (recombinant rat Nln) was > 10 fold. The “increase in BBB permeability / brain penetration over hit compounds 1 and 4” value [3] was 4–5 fold, the “effect on catalytic activity of TOP” value (human TOP) was “No appreciable inhibition” and the “effect on catalytic activity of NEP” value (human NEP) was “None of the three compounds showed appreciable inhibition”. For the same compound, the “effect on catalytic activity of ACE2” value (human ACE2) was “no inhibition up to 300 μM”, the “effect on catalytic activity of ACE” value [4] was “no inhibition at the maximum concentration tested” and the “hydrolysis of BK by Nln” value [5] was “enhanced hydrolysis of BK”. For the same compound, the “hydrolysis of NT by Nln” value [5] was “hydrolysis of NT by Nln was also enhanced”.

For N[C@H](Cc1c[nH]cn1)C(=O)NCc1cccc2ccccc12 [Compound 10d, (R)-2-Amino-3-(1H-imidazol-4-yl)-N-(naphthalen-1-ylmethyl)-propanamide], the “Amax … (95% CI)” value (recombinant rat Nln; [6]) was 343 (325.2 to 363.5) %.

For N[C@@H](Cc1c[nH]cn1)C(=O)Nc1cccc2cccnc12 [Compound 11a, (S)-2-Amino-3-(1H-imidazol-4-yl)-N-(quinolin-8-yl)propanamide], the “Amax … (95% CI)” value (recombinant rat Nln; [6]) was 281.2 (266.7 to 297.1) %, the “increase in potency over the least active hit” value (recombinant rat Nln) was > 30 fold and the “increase in potency over the most active hit” value (recombinant rat Nln) was > 10 fold. The “mean Amax of the two enantiomers” value (recombinant rat Nln) was 285%, the fraction unbound at 4 h, 500 ng/mL [2] was 0.062 ± 0.011 and the Papp A→B at 120 min, 10 μg/mL [1, 7] was 19 ×10⁻⁶ cm/s. The “increase in BBB permeability / brain penetration over hit compounds 1 and 4” value [3] was 4–5 fold, the “effect on catalytic activity of TOP” value (human TOP) was “No appreciable inhibition” and the “effect on catalytic activity of NEP” value (human NEP) was “None of the three compounds showed appreciable inhibition”. For the same compound, the “effect on catalytic activity of ACE2” value (human ACE2) was “inhibition of ACE2 at high concentrations”, the “effect on catalytic activity of ACE” value [4] was “inhibition of ACE at high concentration” and the “hydrolysis of BK by Nln” value [5] was “enhanced hydrolysis of BK”. The “hydrolysis of NT by Nln” value [5] was “hydrolysis of NT by Nln was also enhanced”.

With N[C@H](Cc1c[nH]cn1)C(=O)Nc1cccc2cccnc12 [Compound 11b, (R)-2-Amino-3-(1H-imidazol-4-yl)-N-(quinolin-8-yl)propanamide] the “Amax … (95% CI)” value (recombinant rat Nln; [6]) was 288.3 (274.3 to 303.3) % and the “mean Amax of the two enantiomers” value (recombinant rat Nln) was 285%.

With “(S)-tert-Butyl(1-((2-(1H-indol-3-yl)ethyl)amino)-3-(1H-imidazol-4-yl)-1-oxopropan-2-yl)carbamate [Compound 9b]” the “Nln activation, result in words” value (recombinant rat Nln) was “ameliorates activity”, the “Amax … (95% CI)” value (recombinant rat Nln; [6]) was “Inactive” and the “A50, half maximal activation concentration (95% CI)” value (recombinant rat Nln; recombinant rat Nln, QFS […] μM, 37 °C, mean of n = 4, 95% CI in parentheses) was “Inactive”.

For “N-(2-(1H-Indol-3-yl)ethyl)-3-(1H-imidazol-4-yl)propanamide [Compound 9c]”, the “A50, half maximal activation concentration (95% CI)” value (recombinant rat Nln) was “Inactive”, the “Amax … (95% CI)” value (recombinant rat Nln) was “Inactive” and the “Nln activation, result in words” value (recombinant rat Nln) was “complete amelioration of activity; also recorded: ameliorates activity”.
